Assays:
HaCaT [1] = assay: Antiproliferative activity against human HaCaT cells after 48 hrs by phase contrast microscopy; format: functional, cell-based
Procedure, shortened: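 HaCaT human keratinocytes were grown in DMEM with 10% fetal calf serum, penicillin and streptomycin at 37 °C under 8% CO2. After 48 h of exposure, dispersed cells were counted by phase-contrast microscopy. Inhibition = (1 − test/control) × 100, with test N = 3 and control N = 6–8. Significance was tested by Student's t-test. IC50 was obtained by nonlinear regression.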

[2] = system: Radical scavenging activity; assay: Antioxidant activity assessed as DPPH free radical scavenging activity by spectrophotometry; format: functional
Procedure, shortened: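 DPPH radical decrease read spectrophotometrically as absorbance at 520 nm. Percent interaction = (1 − test absorbance/control absorbance) × 100, with test means from N = 3 and control means from N = 8. EC50 is the concentration giving a 50% drop in DPPH absorbance, obtained by nonlinear regression. NDGA and α-tocopherol served as positive controls.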

HaCaT [3] = assay: Cytotoxicity against human HaCaT cells assessed as LDH release at 2 uM after 4 hrs; format: cell-based
Procedure, shortened: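 HaCaT cells were exposed to test compound for 4 h at 37 °C. Extracellular LDH activity was measured by the UV method with pyruvate and NADH and expressed in mU/mL. The vehicle control was 0.2% DMSO in culture medium, and Brij 35 with ultrasound was the positive control. N = 3, SD < 10%.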

| Structure (SMILES) | IC50 (HaCaT [1]) [µM] | EC50 [2] [µM] | Activity (HaCaT [3]) [mU/ml] |
| --- | --- | --- | --- |
| COc1cc(CC2c3c(Cl)cccc3C(=O)c3cccc(Cl)c32)cc(OC)c1 | 24 | > 50 |  |
| COc1cccc(CC2c3c(Cl)cccc3C(=O)c3cccc(Cl)c32)c1 | 2 | > 50 | 65 |
| O=C1c2cccc(Cl)c2C(Cc2ccccc2)c2c(Cl)cccc21 | 4.3 | > 50 | 69.6 |
| COc1ccc(OC)c(CC2c3c(Cl)cccc3C(=O)c3cccc(Cl)c32)c1 | 3.8 | > 50 | 60.6 |
| COc1ccc(CC2c3c(Cl)cccc3C(=O)c3cccc(Cl)c32)cc1OC | 5 | > 50 | 68.4 |
| O=C1c2cccc(Cl)c2C(Cc2ccc(O)cc2)c2c(Cl)cccc21 | 19 | > 50 |  |
| O=C1c2cccc(Cl)c2C(Cc2cccc(O)c2)c2c(Cl)cccc21 | 15 | > 50 |  |
| O=C1c2cccc(Cl)c2C(Cc2ccc(C(F)(F)F)cc2)c2c(Cl)cccc21 | 25 | > 50 |  |
| O=C1c2c(O)cccc2Cc2cccc(O)c21 [ANTHRALIN] |  | 16.7 | 122.8 |
| O=C1c2cccc(Cl)c2C(Cc2ccccc2Cl)c2c(Cl)cccc21 | 30 | > 50 |  |
| O=C1c2cccc(Cl)c2C(Cc2ccc(OCc3ccccc3)cc2)c2c(Cl)cccc21 | 36 | > 50 |  |
| COc1ccccc1CC1c2c(Cl)cccc2C(=O)c2cccc(Cl)c21 | > 50 | > 50 |  |
| Cc1ccc(CC2c3c(Cl)cccc3C(=O)c3cccc(Cl)c32)cc1 | 44 | > 50 |  |
| COc1ccc(C2c3c(Cl)cccc3C(=O)c3cccc(Cl)c32)cc1 | 20 | > 50 |  |
| O=C1c2cccc(Cl)c2Cc2c(Cl)cccc21 |  | 29.5 | 64.4 |
| O=C1c2cccc(Cl)c2C(Cc2ccc([N+](=O)[O-])cc2[N+](=O)[O-])c2c(Cl)cccc21 | 17 | > 50 |  |
| O=C1c2cccc(Cl)c2C(Cc2ccc(OCc3ccccc3)c(OCc3ccccc3)c2)c2c(Cl)cccc21 | > 50 | > 50 |  |
| O=C1c2cccc(Cl)c2C(Cc2ccc([N+](=O)[O-])cc2)c2c(Cl)cccc21 | > 50 | > 50 |  |
| COc1ccc(CC2c3c(Cl)cccc3C(=O)c3cccc(Cl)c32)cc1O | 0.7 | > 50 | 69.5 |
| O=C1c2cccc(Cl)c2C(Cc2cccc(OCc3ccccc3)c2)c2c(Cl)cccc21 | 22 | > 50 |  |
| O=C1c2cccc(Cl)c2C(Cc2ccccc2[N+](=O)[O-])c2c(Cl)cccc21 | > 50 | > 50 |  |
| O=C1c2cccc(Cl)c2C(c2ccccc2)c2c(Cl)cccc21 | > 50 | > 50 |  |
| COc1ccc(CC2c3c(Cl)cccc3C(=O)c3cccc(Cl)c32)cc1 | 5 | > 50 | 57.6 |
| O=C1c2cccc(Cl)c2C(Cc2ccc(Cl)cc2)c2c(Cl)cccc21 | 36 | > 50 |  |
| Cc1ccc(C2c3c(Cl)cccc3C(=O)c3cccc(Cl)c32)cc1 | > 50 | > 50 |  |
| O=C1c2cccc(Cl)c2C(Cc2cccc([N+](=O)[O-])c2)c2c(Cl)cccc21 | 5 | > 50 | 69.9 |
| COc1ccc(CC2c3c(Cl)cccc3C(=O)c3cccc(Cl)c32)cc1OCc1ccccc1 | > 50 | > 50 |  |
| COc1cc(CC2c3c(Cl)cccc3C(=O)c3cccc(Cl)c32)cc(OC)c1OC | > 50 | > 50 |  |
| O=C1c2cccc(Cl)c2C(Cc2ccc(O)c(O)c2)c2c(Cl)cccc21 | 18 | 6.3 | 76.6 |
